# This is a sample that favours compounds with a hit; in the whole collection about 2.8% have one here.
# SR-BI DiI inh – mouse SR-BI HDL lipid transfer inhibition. inhibition, % at 12.5 µM. 320,000 tested, 0.96% active. ldlA[mSR-BI] CHO cells, DiI-HDL uptake fluorescence, 3 h;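 active = mean replicate inhibition of at least 70% and a set share of replicates each scoring 70 or more; inconclusive = meets just one of the two criteria; inactive = fails both criteria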;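 note: 0% = median of neutral control wells and 100% = median of positive control wells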
# dFosB act-1 – enhances mouse delta FosB homodimer DNA binding; activation, % at 25 µM; purified delta FosB, TAMRA-CDK5 oligo fluorescence polarization; percent of positive-control signal above neutral wells; P13346; 340,000 tested, 0.99% active; AID 493131;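 active = mean activation above about 17%, with every replicate also reaching it, limit read from the data, passing the limit was not always enough; inconclusive = only one of the two conditions met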
# Target sequence (P13346 whole entry, looked up): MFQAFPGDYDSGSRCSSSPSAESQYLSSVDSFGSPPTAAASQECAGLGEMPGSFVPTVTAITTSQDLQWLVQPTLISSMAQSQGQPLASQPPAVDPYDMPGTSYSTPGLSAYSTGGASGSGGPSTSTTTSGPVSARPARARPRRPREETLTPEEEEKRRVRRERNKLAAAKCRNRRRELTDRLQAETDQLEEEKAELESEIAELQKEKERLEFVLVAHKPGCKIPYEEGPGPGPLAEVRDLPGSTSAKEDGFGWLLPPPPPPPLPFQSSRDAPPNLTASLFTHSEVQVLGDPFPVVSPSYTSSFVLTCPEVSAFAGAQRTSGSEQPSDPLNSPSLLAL
# CAL PDZ FP-1 – inhibitors of human CAL PDZ peptide binding. purified CAL PDZ, TMR-peptide fluorescence polarization, 1 h. inhibition, % at 24.9 µM. 300,000 tested, 0.92% active. AID 602252;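 active = mean inhibition of at least 30% with at least half of replicates also reaching 30%; inconclusive = no clear call, values can overlap the other calls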;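 note: 0% = DMSO neutral control and 100% = excess unlabeled competitor peptide PRC23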
# SR-BI uptake up – enhances SR-BI lipid uptake from DiI-HDL; CHO ldlA[mSR-BI] cells, DiI-HDL uptake fluorescence, 3 h; 100 = double the neutral-control signal; activation, % at 12.5 µM; 320,000 tested, 0.096% active;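 active = mean replicate activation of at least 60% and every replicate at or above 60%; inconclusive = mean or all-replicate condition met, but not both; inactive = mean below 60% and not all replicates reaching 60%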;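 note: 0% = median plate neutral-control signal and 100% = twice that signal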
#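 Test system: SR-BI-overexpressing, LDLR-lacking CHO cells. Measured by: DiI fluorescence, bottom read. Medium: Ham's F12 with 0.5% BSA, HEPES 25 mM, pH 7.4. Timing: 3 h uptake period with compound, 37 °C.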
# CAL PDZ FP-2 – blocks peptide binding to human CAL PDZ domain; Q9HD26; purified CAL PDZ, TMR-peptide fluorescence polarization, 1 h; inhibition, % at 20 µM; 330,000 tested, 0.02% active; AID 504414;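 active = highest replicate inhibition of at least 40%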;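 note: plate controls were DMSO neutral control wells for no effect and unlabeled competitor peptide control wells for full effect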
#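 Material – purified CerCALP PDZ construct · Detection – FP readout, S and P plane fluorescence · Measure – percent inhibition from loss of millipolarization · Controls – unlabelled peptide for full inhibition, DMSO wells as neutral · Probe or stimulus – TMR-labelled reporter peptide T*-PRC34 bound in PDZ groove · Times – 1 h at RT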
# dFosB act-2 – enhances mouse delta FosB homodimer binding to DNA; 2,400 tested, under 10 active; activation, % at 24.9 µM; AID 588690; purified delta FosB, TAMRA-CDK5 oligo fluorescence polarization; normalised: neutral wells 0, positive control 100; shares compounds with dFosB act-1;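 active = highest replicate activation at or above 34% and every replicate reaching that threshold; inconclusive = meets only one of the two criteria; inactive = meets neither criterion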;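 note: higher polarization means more probe DNA bound by delta FosB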
# An asterisk follows results filed as active; ? = inconclusive; . = not tested or not shown.
SMILES,SR-BI DiI inh,dFosB act-1,CAL PDZ FP-1,SR-BI uptake up,CAL PDZ FP-2,dFosB act-2
CC(=O)Nc1ccc(NC(=O)CNC(=O)c2sc3ccccc3c2Cl)cc1,22,42*,-3,-22,-2,1
CS(=O)(=O)c1ccc(Cl)c(NC(=O)Cc2c(Cl)cccc2Cl)c1,6,41*,5,-6,0,5
Cc1ccn2c(=O)nc(SCC(=O)N3N=C(c4cccs4)CC3c3ccc(F)cc3)nc2c1 (stereo not drawn),21,-13,2,-21,-3,.
COc1ccc(-n2nc(C(=O)Nc3ccc(OC)c(OC)c3)c3c4ccccc4n(C)c3c2=O)cc1,?,27*,-4,-71,0,1
CCCn1c(=S)[nH]c2cc(C(=O)N3CCc4ccccc43)ccc2c1=O,20,50*,-3,-20,0,6
Clc1ccc(CSc2nccn2Cc2ccccc2)cc1,2,2,-4,-2,.,.
COc1ccc(CNC(=O)Cn2ncn3c(cc4ccccc43)c2=O)cc1,-6,73*,-2,6,0,1
Cc1ccc(S(=O)(=O)N2CCC(C(=O)N[C@H](C(=O)NCc3ccco3)C(C)C)CC2)cc1,-20,18*,-2,20,-3,-7
Cc1cc(NC(=O)c2coc(=O)c(Br)c2)ccc1C(C)C,6,5,.,-6,-1,.
O=C(O)c1cc(NC(=O)c2cccc(N3C(=O)c4ccccc4C3=O)c2)cc(C(=O)O)c1,-10,1,1,10,0,.
Cc1csc(NC(=O)c2cc3c(C)nn(Cc4ccccc4Cl)c3s2)n1,56,46*,-3,-56,-2,7
Cc1ccc(NC(=O)Nc2nc3ccccc3s2)cc1NC(=O)Nc1nc2ccccc2s1,24,32*,-2,-24,-1,1
Cc1ccc(S(=O)(=O)N2CCC(NC(=O)C3CCCCC3)CC2)cc1,-19,-2,0,19,-2,.
Cc1ccccc1N=C1C(=O)Nc2ccccc21,-5,-3,1,5,-1,.
COC(=O)c1c(C)[nH]c(C(=O)CN(C)CC(=O)Nc2cccc(F)c2)c1C,0,-12,1,0,-1,.
Nc1c(C(=O)Nc2ccccc2Cl)nnn1-c1ccc2c(c1)OCCO2,24,43*,-3,-24,1,4
CN(C)CCCN1C(=O)c2cccc3cccc(c23)C1=O,-8,20*,0,8,0,3
Cc1ccc(C)c(NC(=O)CN2C(=O)NC(C)(c3ccc4c(c3)OCCO4)C2=O)c1 (stereo not drawn),-3,-9,-8,3,-1,.
COc1ccc(CC(=O)OCC(=O)Nc2ccc(C(=O)Nc3ccc(OC)cc3)cc2)cc1,59,22*,-1,-59,-19,6
O=C(Nc1ccccc1C(=O)N1CCCCCC1)c1cccc([N+](=O)[O-])c1,-5,-2,-2,5,1,.
O=C(CCn1nc(-c2ccc(Cl)cc2)ccc1=O)N1CCN(c2ccc(F)cc2)CC1,29,-6,.,-29,0,.
C=CCn1c(C)cc(-c2csc(NC(=O)C3CCN(c4ncnc5sc(C)c(C)c45)CC3)n2)c1C,31,30*,-4,-31,0,0
COCCN(C(=O)c1ccc(-c2ccc(Cl)cc2)o1)c1c(N)n(Cc2ccccc2)c(=O)[nH]c1=O,10,2,-6,-10,-1,.
O=C(NC1CC1)C1CCN(C2CCN(C(=O)c3c(F)cccc3Cl)CC2)CC1,-17,27*,-4,17,1,2
COc1ccc(-c2nn(C)c(=O)c3ccccc23)cc1NC(=O)Cn1nc(-c2ccccc2)c2ccccc2c1=O,19,19*,-4,-19,-1,-1
SMILES,SR-BI DiI inh,dFosB act-1,CAL PDZ FP-1,SR-BI uptake up,CAL PDZ FP-2,dFosB act-2
O=C1Nc2cc(C(=O)NCCCN3CCCC3)ccc2S/C1=C\c1ccccc1,15,7,-5,-15,-11,.
CC(/C=C1\SC(=O)N(CC(=O)Nc2cccc(O)c2)C1=O)=C\c1ccccc1,7,24*,-1,-7,-1,3
NC(=S)N/N=C/c1ccccc1O,.,-3,-1,.,-1,.
O=C(COC(=O)c1ccc(S(=O)(=O)N2CCCCC2)cc1)Nc1ccccc1,-7,21*,3,7,0,2
CCN(CC(=O)Nc1ccc(NC(C)=O)cc1)C(=O)c1ccc(NC2CC2)c([N+](=O)[O-])c1,23,-9,6,-23,1,.
CCCc1cc(=O)oc2cc(OCC(=O)NCCc3ccc(S(N)(=O)=O)cc3)ccc12,24,-18,.,-24,0,.
O=C(COC(=O)c1cc(Br)ccc1O)Nc1ccc2c(c1)OCO2,-5,43*,-2,5,0,-2
COc1ccc(NC(=O)c2cc([N+](=O)[O-])ccc2NC(=O)CNCc2ccccn2)c(OC)c1,.,-9,4,.,-1,.
O=C(/C(=C\c1ccccc1)c1nc2ccccc2[nH]1)c1ccc(Cl)cc1,7,-1,-4,-7,1,.
COc1ccc(C(CCNCc2ccc(F)cc2)c2ccc(F)cc2)cc1 (stereo not drawn),5,-5,4,-5,-2,.
COc1cccc(NC(=O)Nc2nnc(Cc3ccc(F)cc3)s2)c1,-13,29*,-5,13,.,-1
Cc1cccc(NC(=O)CSCC(=O)Nc2cc(Cl)ccc2N2CCOCC2)c1,41,-10,-2,-41,-3,.
CC(C)(C)NC(=O)CN(C(=O)Cn1nnc(-c2ccc(Cl)cc2)n1)C1CCN(Cc2ccccc2)CC1,-4,26*,-1,4,-4,-1
O=C(NCCc1ccc(Cl)cc1)c1ccc(CNc2c(N3CCOCC3)c(=O)c2=O)cc1,.,-1,0,.,-3,.
O=c1[nH]cnc2c1sc1nc(C(F)F)cc(-c3ccccc3)c12,-31,32*,-4,31,0,4
COCCN(C(=O)COC(=O)COc1ccc2ccccc2c1)c1c(N)n(Cc2ccccc2)c(=O)[nH]c1=O,-8,19*,-3,8,0,0
O=C(NC(=S)Nc1ccc(F)c(Cl)c1)C1CC1,3,0,-3,-3,-2,.
Cc1cccc(Nc2nc(N)c([N+](=O)[O-])c(NCc3ccco3)n2)c1,29,53*,.,-29,1,5
CCC(C)n1c(=O)c(C(=O)Nc2ccccc2S(N)(=O)=O)c(O)c2ccccc21 (stereo not drawn),7,74*,-2,-7,1,2
O=C(NCC(=O)N1CCN(S(=O)(=O)c2ccccc2)CC1)c1ccc2ccccc2c1,9,-8,-4,-9,-1,.
Cc1ccc(Cl)c2c(N=Nc3ccccc3)c(O)[nH]c12,-20,-9,-4,20,28,.
COc1ccc2nc(-c3ccccc3)cc(C(=O)OCC(=O)NC3CC3)c2c1,25,-6,1,-25,-1,.
O=C(Nc1ccccc1Cl)N(Cc1nc2ccccc2c(=O)[nH]1)Cc1cccs1,11,33*,1,-11,-1,1
